Laboratory results taken from ChEMBL document CHEMBL1649574, “Prevalence and characterization of heterogeneous vancomycin-intermediate Staphylococcus aureus isolates from 14 cities in China” (2009).
Values after ≈ are worked out from the molar mass of the structure shown.

Assays:
Format in all cases: functional
Staphylococcus aureus [1] = assay: Antimicrobial activity against SCCmec type II vancomycin-intermediate Staphylococcus aureus isolate 4sy32 by agar dilution method
Outline: (§1)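 Agar-dilution MICs were measured on a subset of 200 blood MRSA isolates from China. Agents: oxacillin, rifampin, gentamicin, levofloxacin, erythromycin, vancomycin, teicoplanin, tigecycline, ceftobiprole and linezolid. Phenotype came from the PAP-AUC ratio of each isolate to S. aureus Mu3 (VSSA <0.9; hVISA 0.9 to 1.3; VISA ≥1.3), read on BHI agar with 0 to 8.0 mg/liter vancomycin after 48 h at 35°C.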

Staphylococcus aureus [2] = assay: Antimicrobial activity against SCCmec type II vancomycin-intermediate Staphylococcus aureus isolate 4sy39 by agar dilution method; outline: as §1
Staphylococcus aureus [3] = assay: Antimicrobial activity against heterogeneous vancomycin-intermediate Staphylococcus aureus by agar dilution method; outline: as §1
Staphylococcus aureus [4] = assay: Antimicrobial activity against vancomycin-intermediate Staphylococcus aureus by agar dilution method; outline: as §1
Staphylococcus aureus [5] = assay: Antimicrobial activity against heterogeneous vancomycin-intermediate Staphylococcus aureus assessed as intermediate isolates by agar dilution method
Outline: (§2)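 MICs by agar dilution for all 200 MRSA blood isolates (oxacillin, rifampin, gentamicin, levofloxacin, erythromycin, vancomycin, teicoplanin, tigecycline, ceftobiprole, linezolid). Isolates were grouped by PAP-AUC ratio against S. aureus Mu3: below 0.9 VSSA, 0.9 to 1.3 hVISA, 1.3 or more VISA.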

Staphylococcus aureus [6] = assay: Antimicrobial activity against heterogeneous vancomycin-intermediate Staphylococcus aureus assessed as susceptible isolates by agar dilution method; outline: as §2
Staphylococcus aureus [7] = assay: Antimicrobial activity against heterogeneous vancomycin-intermediate Staphylococcus aureus assessed as growth inhibition at 0.25 times MIC; design: scale not given: the % may be the effect or the level left
Staphylococcus aureus [8] = assay: Antimicrobial activity against heterogeneous vancomycin-intermediate Staphylococcus aureus assessed as growth inhibition at 0.125 times MIC; design: scale not given: the % may be the effect or the level left
Staphylococcus aureus [9] = assay: Antimicrobial activity against vancomycin-susceptible Staphylococcus aureus by agar dilution method; outline: as §1
Staphylococcus aureus [10] = assay: Antimicrobial activity against heterogeneous vancomycin-susceptible Staphylococcus aureus assessed as intermediate isolates by agar dilution method
Staphylococcus aureus [11] = assay: Antimicrobial activity against heterogeneous vancomycin-susceptible Staphylococcus aureus assessed as susceptible isolates by agar dilution method; outline: as §2
Staphylococcus aureus [12] = assay: Antimicrobial activity against heterogeneous vancomycin-intermediate Staphylococcus aureus assessed as growth inhibition at 0.5 times MIC; design: scale not given: the % may be the effect or the level left
Staphylococcus aureus [13] = assay: Antimicrobial activity against heterogeneous vancomycin-intermediate Staphylococcus aureus assessed as growth inhibition at MIC; design: scale not given: the % may be the effect or the level left
Staphylococcus aureus [14] = assay: Antimicrobial activity against heterogeneous vancomycin-intermediate Staphylococcus aureus assessed as growth inhibition at 2 times MIC; design: scale not given: the % may be the effect or the level left
Staphylococcus aureus [15] = assay: Antimicrobial activity against heterogeneous vancomycin-intermediate Staphylococcus aureus assessed as growth inhibition at 4 times MIC; design: scale not given: the % may be the effect or the level left
Staphylococcus aureus [16] = assay: Antimicrobial activity against heterogeneous vancomycin-intermediate Staphylococcus aureus assessed as growth inhibition at 16 times MIC; design: scale not given: the % may be the effect or the level left
Staphylococcus aureus [17] = assay: Antimicrobial activity against vancomycin-susceptible Staphylococcus aureus assessed as growth inhibition at 0.125 times MIC; design: scale not given: the % may be the effect or the level left
Staphylococcus aureus [18] = assay: Antimicrobial activity against vancomycin-susceptible Staphylococcus aureus assessed as growth inhibition at 0.25 times MIC; design: scale not given: the % may be the effect or the level left
Staphylococcus aureus [19] = assay: Antimicrobial activity against vancomycin-susceptible Staphylococcus aureus assessed as growth inhibition at 0.5 times MIC; design: scale not given: the % may be the effect or the level left
Staphylococcus aureus [20] = assay: Antimicrobial activity against vancomycin-susceptible Staphylococcus aureus assessed as growth inhibition at MIC; design: scale not given: the % may be the effect or the level left
Staphylococcus aureus [21] = assay: Antimicrobial activity against vancomycin-susceptible Staphylococcus aureus assessed as growth inhibition at 2 times MIC; design: scale not given: the % may be the effect or the level left
Staphylococcus aureus [22] = assay: Antimicrobial activity against vancomycin-susceptible Staphylococcus aureus assessed as growth inhibition at 4 times MIC; design: scale not given: the % may be the effect or the level left
Staphylococcus aureus [23] = assay: Antimicrobial activity against vancomycin-susceptible Staphylococcus aureus assessed as growth inhibition at 16 times MIC; design: scale not given: the % may be the effect or the level left
Staphylococcus aureus [24] = assay: Antimicrobial activity against SCCmec type III vancomycin-intermediate Staphylococcus aureus isolate 5zjsau3 by agar dilution method; outline: as §1
Staphylococcus aureus [25] = assay: Antimicrobial activity against SCCmec type II vancomycin-intermediate Staphylococcus aureus isolate sh06024 by agar dilution method; outline: as §1
Staphylococcus aureus [26] = assay: Antimicrobial activity against SCCmec type III vancomycin-intermediate Staphylococcus aureus isolate gz06040 by agar dilution method; outline: as §1
Staphylococcus aureus [27] = assay: Antimicrobial activity against SCCmec type II vancomycin-intermediate Staphylococcus aureus isolate 6zjsau7 by agar dilution method; outline: as §1
Staphylococcus aureus [28] = assay: Antimicrobial activity against SCCmec type III vancomycin-intermediate Staphylococcus aureus isolate bd4768 by agar dilution method; outline: as §1
Staphylococcus aureus [29] = assay: Antimicrobial activity against SCCmec type II vancomycin-intermediate Staphylococcus aureus isolate b2k4781 by agar dilution method; outline: as §1
Staphylococcus aureus [30] = assay: Antimicrobial activity against SCCmec type III vancomycin-intermediate Staphylococcus aureus isolate b3k2345 by agar dilution method; outline: as §1
Staphylococcus aureus [31] = assay: Antimicrobial activity against SCCmec type III vancomycin-intermediate Staphylococcus aureus isolate b2k3421 by agar dilution method; outline: as §1
Staphylococcus aureus [32] = assay: Antimicrobial activity against SCCmec type III vancomycin-intermediate Staphylococcus aureus isolate b3k5923 by agar dilution method; outline: as §1
Staphylococcus aureus [33] = assay: Antimicrobial activity against SCCmec type III vancomycin-intermediate Staphylococcus aureus isolate b4k6307 by agar dilution method; outline: as §1
Staphylococcus aureus [34] = assay: Antimicrobial activity against SCCmec type III vancomycin-intermediate Staphylococcus aureus isolate b5k3529 by agar dilution method; outline: as §1
Staphylococcus aureus [35] = assay: Antimicrobial activity against SCCmec type III vancomycin-intermediate Staphylococcus aureus isolate b5k3578 by agar dilution method; outline: as §1
Staphylococcus aureus [36] = assay: Antimicrobial activity against SCCmec type III vancomycin-intermediate Staphylococcus aureus isolate b6k1642 by agar dilution method; outline: as §1
Staphylococcus aureus [37] = assay: Antimicrobial activity against SCCmec type III vancomycin-intermediate Staphylococcus aureus isolate b6k7974 by agar dilution method; outline: as §1
Staphylococcus aureus [38] = assay: Antimicrobial activity against SCCmec type IV vancomycin-intermediate Staphylococcus aureus isolate 06b41 by agar dilution method; outline: as §1
Staphylococcus aureus [39] = assay: Antimicrobial activity against SCCmec type II vancomycin-intermediate Staphylococcus aureus isolate 07b63 by agar dilution method; outline: as §1
Staphylococcus aureus [40] = assay: Antimicrobial activity against SCCmec type III vancomycin-intermediate Staphylococcus aureus isolate 15b52 by agar dilution method; outline: as §1
Staphylococcus aureus [41] = assay: Antimicrobial activity against SCCmec type III vancomycin-intermediate Staphylococcus aureus isolate zj07028 by agar dilution method; outline: as §1
Staphylococcus aureus [42] = assay: Antimicrobial activity against SCCmec type III vancomycin-intermediate Staphylococcus aureus isolate xa07029 by agar dilution method; outline: as §1
Staphylococcus aureus [43] = assay: Antimicrobial activity against SCCmec type III vancomycin-intermediate Staphylococcus aureus isolate gz07030 by agar dilution method; outline: as §1
Staphylococcus aureus [44] = assay: Antimicrobial activity against SCCmec type III vancomycin-intermediate Staphylococcus aureus isolate gs07022 by agar dilution method; outline: as §1
Staphylococcus aureus [45] = assay: Antimicrobial activity against SCCmec type III vancomycin-intermediate Staphylococcus aureus isolate gz06051 by agar dilution method; outline: as §1
Staphylococcus aureus [46] = assay: Antimicrobial activity against SCCmec type III vancomycin-intermediate Staphylococcus aureus isolate 13b16 by agar dilution method; outline: as §1
Staphylococcus aureus [47] = assay: Antimicrobial activity against SCCmec type III vancomycin-intermediate Staphylococcus aureus isolate 11b091 by agar dilution method; outline: as §1
Staphylococcus aureus [48] = assay: Antimicrobial activity against SCCmec type III vancomycin-intermediate Staphylococcus aureus isolate sh07043 by agar dilution method; outline: as §1

With `CC(=O)NC[C@H]1CN(c2ccc(N3CCOCC3)c(F)c2)C(=O)O1` [LINEZOLID] the MIC (Staphylococcus aureus [1]) was 1 µg/mL (≈ 2.96 µM), the MIC (Staphylococcus aureus [2]) was 1 µg/mL (≈ 2.96 µM) and the MIC50 (Staphylococcus aureus [3]) was 1 µg/mL (≈ 2.96 µM). The MIC90 (Staphylococcus aureus [3]) was 2 µg/mL (≈ 5.93 µM), the MIC (Staphylococcus aureus [4]) was 1 µg/mL (≈ 2.96 µM) and the Activity (Staphylococcus aureus [5]) was 0%. It also gave an Activity (Staphylococcus aureus [6]) of 100%, an Activity (Staphylococcus aureus [7]) of 0% and an Activity (Staphylococcus aureus [8]) of 0%. The MIC50 (Staphylococcus aureus [9]) was 1 µg/mL (≈ 2.96 µM), the MIC90 (Staphylococcus aureus [9]) was 2 µg/mL (≈ 5.93 µM) and the Activity (Staphylococcus aureus [10]) was 0%. It also gave an Activity (Staphylococcus aureus [11]) of 100%, an Activity (Staphylococcus aureus [12]) of 33.3% and an Activity (Staphylococcus aureus [13]) of 85.2%. It also gave an Activity (Staphylococcus aureus [14]) of 100%, an Activity (Staphylococcus aureus [15]) of 100% and an Activity (Staphylococcus aureus [16]) of 100%. The Activity (Staphylococcus aureus [17]) was 0.58%, the Activity (Staphylococcus aureus [18]) was 1.16% and the Activity (Staphylococcus aureus [19]) was 31.2%. The Activity (Staphylococcus aureus [20]) was 82.7%, the Activity (Staphylococcus aureus [21]) was 100% and the Activity (Staphylococcus aureus [22]) was 100%. For the same compound, the Activity (Staphylococcus aureus [23]) was 100%, the MIC (Staphylococcus aureus [24]) was 1 µg/mL (≈ 2.96 µM) and the MIC (Staphylococcus aureus [25]) was 0.5 µg/mL (≈ 1.48 µM). For the same compound, the MIC (Staphylococcus aureus [26]) was 1 µg/mL (≈ 2.96 µM), the MIC (Staphylococcus aureus [27]) was 1 µg/mL (≈ 2.96 µM) and the MIC (Staphylococcus aureus [28]) was 1 µg/mL (≈ 2.96 µM). For the same compound, the MIC (Staphylococcus aureus [29]) was 0.5 µg/mL (≈ 1.48 µM), the MIC (Staphylococcus aureus [30]) was 0.5 µg/mL (≈ 1.48 µM) and the MIC (Staphylococcus aureus [31]) was 0.5 µg/mL (≈ 1.48 µM). For the same compound, the MIC (Staphylococcus aureus [32]) was 0.5 µg/mL (≈ 1.48 µM), the MIC (Staphylococcus aureus [33]) was 0.5 µg/mL (≈ 1.48 µM) and the MIC (Staphylococcus aureus [34]) was 0.5 µg/mL (≈ 1.48 µM). For the same compound, the MIC (Staphylococcus aureus [35]) was 0.5 µg/mL (≈ 1.48 µM), the MIC (Staphylococcus aureus [36]) was 1 µg/mL (≈ 2.96 µM) and the MIC (Staphylococcus aureus [37]) was 1 µg/mL (≈ 2.96 µM). The MIC (Staphylococcus aureus [38]) was 1 µg/mL (≈ 2.96 µM), the MIC (Staphylococcus aureus [39]) was 1 µg/mL (≈ 2.96 µM) and the MIC (Staphylococcus aureus [40]) was 0.5 µg/mL (≈ 1.48 µM). It also gave an MIC (Staphylococcus aureus [41]) of 1 µg/mL (≈ 2.96 µM), an MIC (Staphylococcus aureus [42]) of 1 µg/mL (≈ 2.96 µM) and an MIC (Staphylococcus aureus [43]) of 1 µg/mL (≈ 2.96 µM). It also gave an MIC (Staphylococcus aureus [44]) of 1 µg/mL (≈ 2.96 µM).

`C[C@H]1COc2c(N3CCN(C)CC3)c(F)cc3c(=O)c(C(=O)O)cn1c23.C[C@H]1COc2c(N3CCN(C)CC3)c(F)cc3c(=O)c(C(=O)O)cn1c23.O` [LEVOFLOXACIN] gave an MIC (Staphylococcus aureus [1]) of 8 µg/mL, an MIC (Staphylococcus aureus [2]) of 16 µg/mL and an MIC (Staphylococcus aureus [24]) of 16 µg/mL. It also gave an MIC (Staphylococcus aureus [25]) of 8 µg/mL, an MIC (Staphylococcus aureus [26]) of 64 µg/mL and an MIC (Staphylococcus aureus [45]) of 64 µg/mL. The MIC (Staphylococcus aureus [27]) was 32 µg/mL, the MIC (Staphylococcus aureus [28]) was 32 µg/mL and the MIC (Staphylococcus aureus [29]) was 32 µg/mL. For the same compound, the MIC (Staphylococcus aureus [30]) was 16 µg/mL, the MIC (Staphylococcus aureus [31]) was 16 µg/mL and the MIC (Staphylococcus aureus [32]) was 32 µg/mL. For the same compound, the MIC (Staphylococcus aureus [33]) was 4 µg/mL, the MIC (Staphylococcus aureus [34]) was 16 µg/mL and the MIC (Staphylococcus aureus [35]) was 16 µg/mL. For the same compound, the MIC (Staphylococcus aureus [36]) was 16 µg/mL, the MIC (Staphylococcus aureus [37]) was 64 µg/mL and the MIC (Staphylococcus aureus [38]) was 0.25 µg/mL. It also gave an MIC (Staphylococcus aureus [46]) of 32 µg/mL, an MIC (Staphylococcus aureus [47]) of 32 µg/mL and an MIC (Staphylococcus aureus [39]) of 8 µg/mL. The MIC (Staphylococcus aureus [40]) was 4 µg/mL, the MIC (Staphylococcus aureus [41]) was 8 µg/mL and the MIC (Staphylococcus aureus [48]) was 32 µg/mL. It also gave an MIC (Staphylococcus aureus [42]) of 8 µg/mL, an MIC (Staphylococcus aureus [43]) of 64 µg/mL and an MIC (Staphylococcus aureus [44]) of 32 µg/mL.
